The results in this text go back to ChEMBL document CHEMBL4316657, “Sesquiterpenes from an Endophytic Aspergillus flavus” (J Nat Prod, 2019).

pIC50: −log10 of the molar value. Bounds are passed on as bounds.

Experiment [1] deals with HepG2. The experiment is described as follows: Hepatoprotective activity against APAP-induced toxicity in human HepG2 cells assessed as cell survival rate at 10 uM after 48 hrs by MTT assay relative to control. The format is functional. The conditions noted are these: HepG2, 48 h, read-out: Survival. In short, it runs like this: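 HepG2 cells were co-treated with compound (10 μM final) and acetaminophen (10 mM final per methods; results text cites 8 mM) for 48 h. Bicyclol served as positive control and DMSO as negative control. MTT (0.5 mg/mL) was added for 4 h at 37 °C, formazan dissolved in DMSO, and A570 read. Survival = mean OD treated / mean OD solvent control.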
Background: Tetrazolium dyes change colour on reduction, which living cells bring about.

In another experiment the test system is A549. Put plainly: Cytotoxicity against human A549 cells measured after 72 hrs by MTT assay. To be noted: A549, 72 h.
In a further experiment the test system is MCF7. The experiment is described as follows: Cytotoxicity against human MCF7 cells measured after 72 hrs by MTT assay. The conditions noted are these: MCF7, 72 h.
Experiment [2] has as its system HepG2. Put plainly: Cytotoxicity against human HepG2 cells measured after 72 hrs by MTT assay. To be noted: HepG2, 72 h.
A further experiment concerns HCT-116. Put plainly: Cytotoxicity against human HCT116 cells measured after 72 hrs by MTT assay. The conditions noted are these: HCT-116, 72 h.
Another experiment relates to BGC-823. The experiment is described as follows: Cytotoxicity against human BGC823 cells measured after 72 hrs by MTT assay. The conditions noted are these: BGC-823, 72 h.

As to `COC(=O)c1cc(OC)c2c(c1-c1c(CO)cc(OC)c3c1OCO3)OCO2` [BICYCLOL], the viability at 10 µM in the experiment on HepG2 [1] came to 31.9%.

For `C=C1CC[C@H](C(C)C)[C@@H](/C=C(\CC(=O)O)C(=O)O)[C@@H]1O`, the viability at 10 µM with HepG2 [1] was in the range of 33.2 to 41.6%.

Take `CC(=O)OC/C(=C\[C@@H]1[C@@H](C(C)C)CC[C@@]2(O)COC(=O)[C@@H]12)C(=O)O`: the viability at 10 µM in the experiment on HepG2 [1] was 33.2 to 41.6%.

As to `CC(C)[C@H]1CC[C@@H](CO)c2c(O)cc(C(=O)O)cc21`, the viability at 10 µM in the experiment on HepG2 [1] was 33.2 to 41.6%.

As to `CC(C)[C@H]1CC[C@H](C(=O)O)[C@H]2CCC(C(=O)O)=C[C@@H]21`, the viability at 10 µM with HepG2 [1] was in the range of 33.2 to 41.6%.

For the compound `C=C(CC[C@@H](C)[C@H]1CC[C@H]2C3=CC(=O)[C@H]4[C@H](O)[C@@H](O)CC[C@]4(C)[C@H]3CC[C@]12C)C(C)COC` (stereo partly drawn), the viability at 10 µM in the experiment with HepG2 [1] fell in the range of 33.2 to 41.6%. Further, the pIC50 – broadly, −log10 of the IC50, conventionally taken in molar units – is below 5.00 in the experiment on A549; 5.59 with MCF7; below 5.00 in the experiment on HepG2 [2]; below 5.00 with HCT-116; below 5.00 in the experiment on BGC-823.

Turning to `C=C(C)[C@@]12O[C@@H]1[C@@]1(C)C(=CC2=O)CC[C@@H](O)[C@@H]1C`, in the experiment on HepG2 [1], the viability at 10 µM fell in the range of 33.2 to 41.6%.

On to `CC(C)[C@H]1CC[C@H](CO)c2c(O)cc(C(=O)O)cc21`, for which the viability at 10 µM in the experiment on HepG2 [1] fell in the range of 33.2 to 41.6%.

In the case of `CC(=O)O[C@H]1C(=O)[C@@]2(C)[C@H]([C@H](OC(=O)c3ccccc3)[C@]3(O)C[C@H](OC(=O)[C@H](O)[C@@H](NC(=O)c4ccccc4)c4ccccc4)C(C)=C1C3(C)C)[C@]1(OC(C)=O)CO[C@@H]1C[C@@H]2O` [PACLITAXEL], the pIC50 with A549 is 7.86; in the experiment with MCF7, 9.70; in the experiment on HepG2 [2] it was 8.72; in the experiment with HCT-116, 8.74; in the experiment on BGC-823, 9.40.
